Assay [1] in a line: Competitive inhibition of Streptococcus pneumoniae ASADH using aspartyl semialdehyde as substrate using Dixon plot analysis. The method, boiled down: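 Recombinant S. pneumoniae enzyme, reverse reaction read as NADPH rise at 340 nm, room temperature. Buffer: 120 mM CHES pH 8.6, 200 mM KCl, 20% DMSO for DMSO-soluble inhibitors. Substrates: 1 mM ASA, 1.5 mM NADP, 20 mM phosphate. Enzyme added last; inhibitor serially diluted. Initial velocities fitted to Dixon equation assuming competition with ASA.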

Assay [2] in a line: Competitive inhibition of Vibrio cholerae ASADH using aspartyl semialdehyde as substrate by Dixon plot analysis. The method, boiled down:
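Recombinant V. cholerae ASADH, reverse reaction, room temperature, in 120 mM CHES pH 8.6, 200 mM KCl and 20% DMSO. Final levels: ASA 1 mM, NADP 1.5 mM, phosphate 20 mM. Enzyme added to start; inhibitor serially diluted across wells. NADPH rise read at 340 nm; initial velocities fitted to Dixon equation assuming ASA-competitive inhibition to give Ki.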

Assay [3] can be described thus: Competitive inhibition of Vibrio cholerae ASADH using different concentration of aspartyl semialdehyde as substrate by spectrophotometry. The method in brief: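 Recombinant V. cholerae ASADH, reverse reaction at room temperature in 120 mM CHES pH 8.6, 200 mM KCl, 20% DMSO, with NADP and phosphate. ASA varied at several fixed inhibitor concentrations. NADPH formation read at 340 nm; initial-rate data fitted to standard inhibition-type models.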

With `COC(=O)c1ccc(C(=O)OC)nc1`, in assay [1], the inhibition constant (Ki) (usually the equilibrium dissociation constant of an inhibitor or competing ligand from its target) is over 20000 µM. As to `CCn1c(=O)n(CC)c2cc([N+](=O)[O-])ccc21`, the Ki in assay [1] is over 4000 µM. Take `O=C1NC(=O)c2cc([N+](=O)[O-])ccc21`: the Ki in assay [2] came out at 2600 µM; in assay [1], 3300 µM. With `O=C(O)c1ccc([N+](=O)[O-])cn1`, the Ki in assay [2] came out at 2100 µM; in assay [1] it was 1200 µM. Turning to `COC(=O)c1ccc([N+](=O)[O-])cn1`, the Ki in assay [1] is over 20000 µM. As to `O=C1NC(=O)c2cc([N+](=O)[O-])c(Cl)cc21`, the Ki in assay [2] came out at 180 µM; in assay [3] it was 197 µM; in assay [1] it was 150 µM. On to `CN1C(=O)c2ccc([N+](=O)[O-])cc2C1=O`, for which the Ki in assay [2] amounted to 1100 µM; in assay [1], 890 µM.

In assay [1], `CCN1C(=O)c2ccc([N+](=O)[O-])cc2C1=O` returned a Ki of over 4000 µM.

Regarding `O=c1[nH]c2ccc([N+](=O)[O-])cc2[nH]1`, the Ki in assay [2] is 1100 µM; in assay [1], 400 µM.

For `Cn1c(=O)n(C)c2cc([N+](=O)[O-])ccc21`, the Ki was over 130 µM in assay [2], 24 µM in assay [3] and 86 µM in assay [1].

For `O=C(O)c1cc(C(=O)O)cc(C(=O)Nc2ccc([N+](=O)[O-])cc2)c1`, the values for the inhibitory constant (Ki) in assay [2] and in assay [1] were 180 µM and 110 µM, respectively. As to `COC(=O)c1cc(C(=O)Nc2ccc([N+](=O)[O-])cc2)cc(C(=O)OC)c1`, the inhibitory constant (Ki) in assay [1] is over 20000 µM. On to `O=C(O)c1ccc(C(=O)O)nc1` [PYRIDINE-2,5-DICARBOXYLIC ACID], for which the Ki in assay [2] was 1200 µM; in assay [1] it was 690 µM.

(Values after ChEMBL document CHEMBL2021789, “Molecular docking and enzymatic evaluation to identify selective inhibitors of aspartate semialdehyde dehydrogenase” (Bioorg Med Chem, 2012).)
